Activity calls are given as the source filed them. No cut-off for these calls is given here.

Data on 17 molecules can be found in ChEMBL document CHEMBL4024804 (J Med Chem, 2018).

Data set [1] concerns A-375. Description: Antimigratory activity in human A375 cells assessed as wound closure at 5 nM after 22 hrs (reference value: 60.7 +/- […]). The format is functional.
The subject of data set [2] is A-375. As to the kind of experiment: Antimigratory activity in human A375 cells assessed as wound closure at 25 nM after 22 hrs (reference value: 60.7 +/- […]). The data set is classed as functional.
Data set [3] relates to RPMI-7951. As to the kind of experiment: Antimigratory activity in human RPMI7951 cells assessed as wound closure at 25 nM after 18 hrs (reference value: 71.8 +/- 1.8%). The data set is classed as functional.
In data set [4] the test system is RPMI-7951. As to the kind of experiment: Antimigratory activity in human RPMI7951 cells at 5 nM after 18 hrs by wound healing assay. The data set is classed as functional, cell-based.
Data set [5] relates to A-375. Description: Cytotoxicity against human A375 cells after 72 hrs by MTS assay. The data set is classed as functional, cell-based. The note with it: A-375, 72 h. Put shortly: (§1)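 Melanoma cells grown in DMEM with 10% FBS and seeded at 1800–3500 cells per well, then incubated overnight. Cells treated for 72 h with 10 concentrations from 0.03 nM to 1 μM, with DMSO vehicle, in four replicates. MTS added for at least 1 h at 37 °C and absorbance read at 490 nm. IC50 obtained by nonlinear regression.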

Data set [6] deals with M14. As to the kind of experiment: Cytotoxicity against human M14 cells after 72 hrs by MTS assay. The format is functional, cell-based. The note with it: M14, 72 h. Put shortly:
as §1

The subject of data set [7] is RPMI-7951. As to the kind of experiment: Cytotoxicity against human RPMI7951 cells after 72 hrs by MTS assay. The format is functional, cell-based. Conditions: RPMI-7951, 72 h. Put shortly: as §1
Data set [8] relates to Liver. As to the kind of experiment: Half life in human liver microsomes by UPLC-MS analysis. The data set is classed as ADME, microsome. In a few lines:
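Compound at 10 mM in DMSO diluted into human liver microsomes (0.6381 mg/mL protein) in 0.1 M potassium phosphate pH 7.4 with EDTA. NADPH regenerating system added, incubated at 37 °C for 0–4 h in triplicate. Quenched with cold acetonitrile containing warfarin as internal standard, analysed by UPLC–MS SIR. ke from log-linear regression; t1/2 = ln 2/ke.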

For data set [9], the species on record is Homo sapiens. As to the kind of experiment: Inhibition of tubulin polymerization in human WM164 cells assessed as fragmentation of microtubules at 100 nM after 18 hrs using DAPI by immunofluorescence-based confocal microscopic method. The data set is classed as cell-based. In a few lines: (§2)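 WM164 cells on glass coverslips (125 000 cells/well), incubated overnight, treated 18 h with 100 nM compound or DMSO vehicle. Stained with anti-α-tubulin and Alexa Fluor 647 anti-mouse IgG, mounted in DAPI-containing medium, and imaged by confocal microscopy.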

Data set [10] is filed under the species Homo sapiens. Description: Inhibition of tubulin polymerization in human WM164 cells assessed as decrease in polymeric tubulin filaments at 100 nM after 18 hrs using DAPI by immunofluorescence-based confocal microscopic method. The data set is classed as cell-based. In a few lines:
as §2

Data set [11] is filed under the species Homo sapiens. Description: Inhibition of tubulin polymerization in human WM164 cells assessed as increase in cytoplasmic soluble tubulin levels at 100 nM after 18 hrs using DAPI by immunofluorescence-based confocal microscopic method. The data set is classed as cell-based. Put shortly:
as §2

The subject of data set [12] is PC-3. As to the kind of experiment: Cytotoxicity against human PC3 cells after 72 hrs by MTS assay. The format is functional, cell-based. Conditions: PC-3, 72 h. In a few lines:
(§3)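 Cells treated 72 h at 10 concentrations, 0.03 nM–1 μM, n = 4. MTS read at 490 nm; IC50 by nonlinear regression. RI = resistant IC50 / parental IC50.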

A short description of data set [13]: Cytotoxicity against human PC3-TxR cells after 72 hrs by MTS assay. The format is functional, cell-based. In a few lines: as §3
Data set [14] can be described thus: Resistance index, ratio of IC50 for human PC3-TxR cells to IC50 for human PC3 cells. The format is functional. In a few lines:
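Cells were treated 72 h with 10 concentrations from 0.03 nM to 1 μM, four replicates, A490 read. IC50 by nonlinear regression. RI = IC50 resistant / IC50 parental.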

The test system of data set [15] is DU-145. Description: Cytotoxicity against human DU145 cells after 72 hrs by MTS assay. The format is functional, cell-based. The note with it: DU-145, 72 h. Put shortly:
as §3

Data set [16] can be described thus: Cytotoxicity against human DU145-TxR cells after 72 hrs by MTS assay. The data set is classed as functional, cell-based. In a few lines: as §3
A short description of data set [17]: Resistance index, ratio of IC50 for human DU145-TxR cells to IC50 for human DU145 cells. The format is functional. Put shortly: as §3
A short description of data set [18]: Acute toxicity in nude mouse administered as qd for 5 days. Conditions: in vivo. Put shortly: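 Nude mice, 6–8 weeks old; compound formulated in PEG300 and given as five continuous daily administrations, then monitored for acute toxicity. A single-dose acute MTD was estimated first.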
In data set [19] the test system is A-375. Description: Antitumor activity against human A375 cells xenografted in nude mouse assessed as tumor growth inhibition at 15 mg/kg, ip administered every other day for 2 weeks relative to control. The data set is classed as functional. The note with it: A-375, ip, 336 h, read-out: TGI. In a few lines: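 Nude mice 6–8 weeks old; 2 × 10^6 A375 cells in FBS-free medium with Matrigel injected sc into dorsal flank. At about 100 mm3 mice were randomized, n = 8. Drug in 2:1 PEG300/PBS given ip every other day. Volume measured by caliper three times weekly (a × b2 × 0.5).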

Data set [20] deals with A-375. As to the kind of experiment: Antitumor activity against human A375 cells xenografted in nude mouse assessed as decrease in tumor weight at 30 mg/kg, ip administered every other day for 2 weeks. The data set is classed as functional, organism-based. The note with it: 15 mg/kg, in the assay text read “at 15 mg/kg” for “at 30 mg/kg”. Put shortly: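 Nude mice (6–8 weeks) injected subcutaneously in dorsal flank with 2 × 10^6 A375 cells in Matrigel. At ~100 mm3, randomized (n = 8). Compound given ip every other day in 2:1 PEG300/PBS; vehicle equal parts PEG300/PBS. Tumors weighed at sacrifice; mean ± SEM, ANOVA with Dunnett's test versus vehicle.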

Data set [21] relates to A-375. As to the kind of experiment: Induction of apoptosis in human A375 cells xenografted in nude mouse assessed as increase in cleaved caspase-3 levels at 15 mg/kg, ip administered every other day for 2 weeks by immunohistochemical analysis. The format is functional, organism-based. Put shortly: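 Formalin-fixed, paraffin-embedded A375 xenograft tumors from mice dosed ip every other day (2:1 PEG300/PBS). Serial sections immunostained with rabbit anti-cleaved caspase 3 antibody by the ABC-DAB method.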

Data set [22] deals with A-375. As to the kind of experiment: Induction of morphological changes in human A375 cells xenografted in nude mouse assessed as less microvessel density at 15 mg/kg, ip administered every other day for 2 weeks by immunohistochemical analysis. The data set is classed as functional, organism-based.
The subject of data set [23] is Tubulin (Sus scrofa). Description: Inhibition of tubulin (porcine brain) polymerization measured every min for 50 mins.
The subject of data set [24] is PC3-TxR. As to the kind of experiment: Antitumor activity against human PC3-TxR cells xenografted in nude mouse assessed as decrease in tumor volume at 15 mg/kg, ip administered every other day for 3 weeks. The data set is classed as functional, organism-based. In a few lines:
(§4)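 Paclitaxel-resistant PC-3/TxR, kept drug-free at least 1 week beforehand, implanted subcutaneously (2.5 × 10^6 cells with Matrigel) in nude mice. Randomized at ~100 mm3 (n = 7). Dosing ip every other day in 2:1 PEG300/PBS. Volume by caliper (a × b2 × 0.5) three times weekly, tumors weighed at end. One-way ANOVA with Dunnett's test versus vehicle.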

Data set [25] deals with PC3-TxR. As to the kind of experiment: Antitumor activity against human PC3-TxR cells xenografted in nude mouse assessed as decrease in tumor weight at 15 mg/kg, ip administered every other day for 3 weeks. The data set is classed as functional, organism-based. Put shortly:
as §4

The subject of data set [26] is Mus musculus. As to the kind of experiment: Toxicity in nude mouse xenografted with human PC3-TxR cells assessed as decrease in body weight at 15 mg/kg, ip administered every other day for 2 weeks. The format is organism-based. The note with it: in vivo, 336 h.
In data set [27] the test system is PC-3. As to the kind of experiment: Antitumor activity against human PC3 cells xenografted in nude mouse assessed as decrease in tumor volume at 15 mg/kg, ip administered every other day for 3 weeks. The format is functional, organism-based. Put shortly:
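PC-3 cells (2.5 × 10^6) with Matrigel injected subcutaneously in dorsal flank of nude mice. At ~100 mm3, randomized (n = 8). Dosing ip every other day in 2:1 PEG300/PBS; vehicle PEG300/PBS 1:1. Caliper volume a × b2 × 0.5 three times weekly.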

Take `COc1cc2c(c(OC)c1OC)-c1ccc(OC)c(=O)cc1[C@@H](NC(C)=O)CC2` [COLCHICINE]: the Activity in [1] was 46%; in data set [2] it was 20.7%; in data set [3] it was 42.8%. For the same molecule, the result in [4] was inactive.

Regarding `COc1ccc2c(c1)CCCN2c1nc(C)nc2onc(C)c12`, the IC50 is 16.1 nM in data set [5], 18.8 nM in data set [6] and 17.6 nM in data set [7]. In data set [8], the t1/2 is 51.6 min.

Regarding `CN(c1ccc2c(c1)OCO2)c1nc(Cl)nc2ncccc12`, the IC50 was found to be 162 nM in data set [5], 164 nM in [6] and 179 nM in data set [7].

As to `COc1ccc2c(c1)CCCN2c1nc(Cl)nc2cccnc12`, the IC50 in data set [5] stood at 4 nM; in [6], 4.2 nM; in data set [7], 4.4 nM.

With `COc1ccc2c(n1)CCCN2c1nc(Cl)nc2ncccc12`, the IC50 in [5], in data set [6] and in data set [7] was more than 1000 nM each time.

In the case of `COc1ccc2c(c1)CCCN2c1nc(Cl)nc2c1cnn2C`, the IC50 in data set [5], in [6] and in [7] was more than 1000 nM in each case.

With `COc1ccc2c(c1)CCCN2c1nc(Cl)nc2ncn(C)c12`, the figures for the IC50 in [5], in [6] and in data set [7] were 39.6 nM, 41.2 nM and 58.9 nM, respectively.

For `COc1ccc2c(c1)CCCN2c1nc(C)nc2[nH]ncc12`, the half-inhibitory concentration (IC50) in [5], in [6] and in data set [7] was more than 1000 nM throughout.

As to `COc1ccc2c(c1)C(O)CCN2c1nc(Cl)nc2ncccc12` (configuration not stated), the IC50 in data set [5] was 36.1 nM; in data set [6] it was 52.6 nM; in data set [7], 41.9 nM.

Turning to `CC(=O)O[C@@]12CO[C@@H]1C[C@H](O)[C@@]1(C)C(=O)[C@H](O)C3=C(C)[C@@H](OC(=O)[C@H](O)[C@@H](NC(=O)OC(C)(C)C)c4ccccc4)C[C@@](O)([C@@H](OC(=O)c4ccccc4)[C@H]21)C3(C)C` [DOCETAXEL ANHYDROUS], the inhibition entry in data set [9], in [10] and in data set [11] was “inactive” throughout. In addition, the IC50 in data set [12] turned out to be 0.5 nM; in data set [13], 27.9 nM; in data set [15], 0.1 nM; in data set [16], 352 nM. For the same molecule, the “Ratio IC50” value in [14] is reported as 55.8; in data set [17], more than 3523.

With `COc1ccc2c(c1)CCCN2c1nc(Cl)nc2c(C)csc12`, the IC50 in data set [5] amounted to 49 nM; in data set [6], 52.6 nM; in data set [7], 91.3 nM.

In the case of `COc1ccc2c(c1)OCCN2c1nc(Cl)nc2ncccc12`, the results for the IC50 in [5], in [6] and in [7] were 223 nM, 269 nM and 404 nM, respectively.

Turning to `COc1ccc2c(c1)C(=O)CCN2c1nc(Cl)nc2ncccc12`, the IC50 in data set [5], in data set [6] and in [7] was more than 1000 nM in each case.

As for `COc1ccc(N(C)c2nc(Cl)nc3ncccc23)cc1OC`, the IC50 in data set [5] came out at 39 nM; in data set [6], 39.5 nM; in data set [7] it was 47.5 nM.

With `COc1cc(N(C)c2nc(Cl)nc3ncccc23)cc(OC)c1OC`, the IC50 in [5], in data set [6] and in [7] was more than 1000 nM in each case.

With `COc1ccc2c(c1)CCCN2c1nc(Cl)nc2ccoc12`, the IC50 in data set [5] stood at 3.2 nM; in data set [6], 3.3 nM; in [7], 5.1 nM. This molecule gave a t1/2 in data set [8] of 19.2 min. The molecule also yielded an MTD at 120 h in [18] of 30 mg/kg. Moreover, the inhibition in vivo at 15 mg/kg in data set [19] is 66.5%. The outcome in data set [20], in data set [21] and in data set [22] was Active. Also, the inhibition result in data set [23] is “Dose-dependent effect”.

For `CC(=O)O[C@H]1C(=O)[C@@]2(C)[C@H]([C@H](OC(=O)c3ccccc3)[C@]3(O)C[C@H](OC(=O)[C@H](O)[C@@H](NC(=O)c4ccccc4)c4ccccc4)C(C)=C1C3(C)C)[C@]1(OC(C)=O)CO[C@@H]1C[C@@H]2O` [PACLITAXEL], the inhibition in vivo at 15 mg/kg in data set [19] was 76.5%. Further, the result in data set [21] and in data set [27] was Active. Besides, the figures for the IC50 in data set [12], in data set [13] and in [16] were 3.7 nM, 111 nM and more than 1000 nM, respectively. The outcome in [24] and in [25] was inactive. Further, in data set [26], the Activity entry was “Toxic”.
